# The list is not random: actives were taken first. Their share in the collection is about 4%.
# CHO parental Ca – counter-screen: ATP calcium response change in parental CHO cells. inhibition, % at 5.6 µM. parental CHO-K1, ATP-induced calcium, Fluo-8 fluorescence. hit rate 0.63% among 330,000;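 active means inhibition above that plate's mean sample inhibition plus 3 SD, cut at about 26% in these data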;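 further: 0% = ATP-challenged DMSO wells and 100% = DMSO wells without ATP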
#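 Material – parental CHO cells · Reagent – ATP stimulus · Compound – single nominal dose of 5.6 µM per compound · Detection – Fluo-8 fluorescence · Read-out basis – percent inhibition of calcium signal · Controls – ATP-challenged DMSO wells low, unchallenged DMSO wells high · Repeats – no replicates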
# NTR1 ag – activates human neurotensin receptor 1 | NTR1-U2OS beta-arrestin-GFP spot imaging, agonist mode | AID 493036 | activation, % at 20 µM | P30989 | hit rate 0.17% among 330,000;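 active means activation at or above 40% of the spot to cytoplasm intensity ratio, with at least 20 cells analyzed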;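 further: 0% = DMSO without peptide and 100% = 100 nM NTR1 peptide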
# Target sequence (P30989 whole entry, looked up): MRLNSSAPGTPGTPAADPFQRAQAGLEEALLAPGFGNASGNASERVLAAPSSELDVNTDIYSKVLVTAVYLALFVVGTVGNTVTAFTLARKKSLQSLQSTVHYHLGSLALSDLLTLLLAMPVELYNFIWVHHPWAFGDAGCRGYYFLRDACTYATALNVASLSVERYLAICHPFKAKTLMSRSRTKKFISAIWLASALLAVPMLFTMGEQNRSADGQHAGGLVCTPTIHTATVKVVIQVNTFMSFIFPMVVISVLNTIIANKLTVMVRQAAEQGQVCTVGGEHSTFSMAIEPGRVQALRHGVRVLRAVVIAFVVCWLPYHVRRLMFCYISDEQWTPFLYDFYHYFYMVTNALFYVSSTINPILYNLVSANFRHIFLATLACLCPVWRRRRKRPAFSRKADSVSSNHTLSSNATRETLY
# TAAR1 antag – antagonists of human TAAR1 | hit rate 1.5% among 360,000 | CHO RD-HGA16 TAAR1, Fluo-8 calcium fluorescence, antagonist | Q96RJ0 | inhibition, % at 3 µM;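 active means inhibition above a per-plate cutoff, the mean inhibition of test compounds on that plate plus 3 SD, cut at about 49% in these data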;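 further: 0% = DMSO plus EC80 beta-PEA response and 100% = DMSO alone without agonist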
# Target sequence (Q96RJ0 whole entry, looked up): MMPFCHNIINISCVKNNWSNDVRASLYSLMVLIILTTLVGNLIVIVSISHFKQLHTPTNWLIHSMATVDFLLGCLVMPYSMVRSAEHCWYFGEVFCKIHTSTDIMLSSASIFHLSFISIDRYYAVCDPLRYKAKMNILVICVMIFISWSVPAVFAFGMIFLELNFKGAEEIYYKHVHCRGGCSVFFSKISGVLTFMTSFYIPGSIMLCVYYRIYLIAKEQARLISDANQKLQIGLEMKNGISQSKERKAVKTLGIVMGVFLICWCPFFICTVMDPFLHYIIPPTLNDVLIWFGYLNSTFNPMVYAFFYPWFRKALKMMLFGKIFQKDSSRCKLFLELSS
#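 Material: CHO RD-HGA16 cells bearing hTAAR1; compound dosing: one-point dosing, 3 µM nominal final; schedule: dye loading 75 min at 37 °C, then 30 min room temperature; measured by: calcium fluorescence with Fluo-8; control set: vehicle and agonist controls; replication: n of 1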
# OX1R antag-1 – antagonists of human orexin 1 receptor; CHO/OX1R cells, Fluo-8 calcium fluorescence, orexin A; inhibition, % at 5 µM; hit rate 0.43% among 330,000;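 active means inhibition above its plate's threshold, mean inhibition of all tested compounds on the plate plus 3 SD, cut at about 37% in these data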;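 further: 0% = orexin A challenge wells and 100% = SB-334867-A antagonist wells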
# TAAR1 agonist – agonists of human TAAR1 | Q96RJ0 | CHO RD-HGA16 TAAR1, Fluo-8 calcium fluorescence; vehicle wells 0%, saturating PEA agonist 100% | activation, % at 3 µM | hit rate 0.99% among 360,000 | AID 624467;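 active means activation above the mean activation of all test compounds in the run plus 3 SD, cut at about 38% in these data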
#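 Assay system: CHO-derived RD-HGA16 cells with stable Gα16 and human TAAR1; timing: 17-24 h seeding, 75 min 37 °C dye, 30 min RT; read-out: % activation from peak over basal fluorescence ratio, DMSO-to-PEA scaled; measured by: kinetic Fluo-8 calcium fluorescence; benchmarks: low control DMSO, high control PEA (EC100); doses: 3 µM single concentration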
# OX1R antag-2 – antagonists of human orexin 1 receptor (OX1R); AID 485270; inhibition, % at 6.6 µM; OX1R-expressing cells, FRET antagonist read-out; hit rate 1.8% among 330,000; O43613; in the data active means inhibition mostly above about 38%, no sharp cut-off; inactive means mostly below about 40%;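 further: 0% = agonist challenge alone and 100% = reference antagonist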
# TAAR1 ag confirm – human TAAR1 agonism, confirmed. hit rate 82% among 2,400. CHO RD-HGA16 TAAR1, Fluo-8 calcium fluorescence; scaled: DMSO 0%, maximal phenethylamine 100%. shares compounds with TAAR1 agonist. activation, % at 3 µM;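 active means activation above a cutoff set at the run's mean compound activation plus 3 SD, cut at about 39% in these data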
# Ga16 ag counter – nonselective agonist in parental cells, TAAR1 agonist counter-screen; shares compounds with TAAR1 agonist; CHO-Ga16 parental, Fluo-8 calcium fluorescence; normalized to maximal ATP response, DMSO zero; activation, % at 3 µM; hit rate 50% among 2,400; AID 651787;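 active means activation above the run cutoff, the mean activation over all tested wells plus 3 SD, cut at about 12% in these data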;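 further: 0% = DMSO wells and 100% = maximal ATP response on the peak over basal ratio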
# TAAR1 desens – counter-screen for human TAAR1 agonists: agonists that desensitize TAAR1; shares compounds with TAAR1 agonist; hit rate 46% among 2,400; CHO RD-HGA16 hTAAR1, Fluo-8 calcium, beta-PEA response inhibition; AID 651951; inhibition, % at 3 µM;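 active means inhibition above the run cutoff, the mean inhibition of all test compounds plus 3 SD, cut at about 49% in these data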;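 further: beta-PEA stimulus applied at its EC80; loss of beta-PEA calcium signal after compound pretreatment read as receptor desensitization; 0% = DMSO with beta-PEA at EC80 and 100% = DMSO alone without agonist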
# Ga16 nonsel ant – counter-screen for TAAR1 agonists: nonselective Ga16 antagonists. shares compounds with TAAR1 agonist. CHO-Ga16 ATP-induced calcium, Fluo-8 fluorescence. inhibition, % at 3 µM. hit rate 39% among 2,400;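 active means inhibition above the plate's mean compound inhibition plus 3 SD, computed per plate, cut at about 22% in these data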;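 further: 0% = EC80 ATP with DMSO and 100% = DMSO wells without ATP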
# * hit, by the source's call; . = not tested or not shown; + = active, no number.
SMILES,CHO parental Ca,NTR1 ag,TAAR1 antag,OX1R antag-1,TAAR1 agonist,OX1R antag-2,TAAR1 ag confirm,Ga16 ag counter,TAAR1 desens,Ga16 nonsel ant
Cc1cc(C2=NNC(=NCCc3ccccc3)SC2)c(C)n1-c1c(C)n(C)n(-c2ccccc2)c1=O,-3.1,1.7,21.3,-26.1,70.4*,-0.1,92.6*,2.2,61.9*,2.4
CCOc1ccc(-c2c(C(=O)N/N=C(\C)c3cccs3)nnn2-c2nonc2N)cc1,-14.7,3.1,-10.2,-18.4,85.3*,19.0,98.4*,63.3*,18.7,6.8
COc1cccc(-c2nc(CS(=O)CC(=O)NCCc3ccccc3)c(C)o2)c1 (stereo unspecified),-31.5,-0.2,-11.9,-17.9,48.9*,17.1,51.5*,0.2,12.2,-0.3
CN(CC(=O)Nc1ccccc1Cl)C(=O)COC(=O)CCN1C(=O)C2CC=CCC2C1=O (stereo unspecified),0.0,0.4,-30.5,-12.2,4.2,13.2,.,.,.,.
CN(Cc1ccccc1)C(=O)c1cccc(NC(=O)Cc2ccc(NC(=O)C3CCCN(C(=O)C4CCC4)C3)cc2)c1 (stereo unspecified),.,.,17.5,.,-0.1,.,.,.,.,.
COc1ccc(-c2nc(CSCC(=O)N3CCc4ccccc4C3)c(C)o2)cc1OC,-24.2,-0.1,29.1,-28.6,68.4*,25.6,93.6*,1.5,59.6*,1.4
COc1cccc(O)c1CN1CCC(C(=O)Nc2ccc(-c3cccc(C)c3)cc2)CC1,1.2,23.0,34.5,-1.7,52.9*,2.8,33.0,17.6*,40.9,36.8*
COc1ccc(OC)c(NC(=O)N2CCCc3ccccc32)c1,.,1.0,-10.7,.,-3.2,.,.,.,.,.
COc1ccc(Cl)cc1N(CC(=O)NC1CC2CCC1C2)S(=O)(=O)c1ccccc1 (stereo unspecified),-15.9,5.9,-5.7,-20.3,-0.4,26.2,.,.,.,.
Cc1cc(NC(=O)/C=C/c2ccco2)ccc1NC(=O)c1ccccc1,-18.7,0.3,-11.0,-21.3,18.9,13.8,.,.,.,.
C=CC[C@H](CC(=O)N(CCO)Cc1ccccc1)C(=O)NCCOC(=O)[C@@H](CC=C)CC(=O)OC(C)(C)C,-29.2,-2.0,12.0,-21.1,10.9,13.5,.,.,.,.
c1ccc(CCNC2=NCCCS2)cc1,1.1,-1.3,5.7,-7.5,0.3,14.3,.,.,.,.
C[C@@H]1ON(C)[C@H]2C[C@H]3c4[nH]c5c(-c6ccccc6)cccc5c4CCN3C[C@@H]12,.,.,-7.4,.,5.2,.,.,.,.,.
O=C(NCc1ccc(F)cc1)C1CCCN(S(=O)(=O)c2cccc3nsnc23)C1 (stereo unspecified),5.6,0.4,8.3,-19.5,8.9,34.8,.,.,.,.
CCCCOc1ccc(Br)cc1/C(C)=N/NC1=NCCN1,7.2,1.8,7.7,-25.5,57.5*,11.6,65.5*,10.0,26.9,7.5
O=C(NC(=S)NNC(=O)c1ccccc1O)c1ccccc1,12.1,-1.4,28.7,-9.5,66.0*,6.9,75.6*,66.3*,23.6,21.0
O=C1NC2(CCCCC2)C(=O)N1Cc1cccc(C(F)(F)F)c1,-0.9,3.9,-19.0,-20.3,71.2*,14.4,2.8,0.3,-7.0,9.4
COc1cc(/C=C2\NC(=O)NC2=O)cc(Br)c1OC,-7.8,2.1,0.7,-0.1,6.8,-4.4,.,.,.,.
COc1cccc(OC)c1C(=O)NCCc1ccccc1,1.5,0.0,8.0,-2.9,80.6*,14.0,79.6*,0.4,63.0*,6.4
COc1cc(C=NNC(=O)Cn2nc(C)cc2C)ccc1OC(=O)C1CC1,-8.2,-0.5,-1.9,-4.3,+,9.4,2.0,2.1,4.9,0.7
COc1ccc(NC(=O)COC(=O)c2cc(C)oc2C)c([N+](=O)[O-])c1,11.3,6.3,58.5*,5.3,61.7*,-0.2,-2.7,1.7,7.2,9.8
CSc1ccccc1OCc1cc(C(=O)NCCC2=CCCCC2)no1,-6.3,3.5,-15.7,-31.4,54.5*,38.1,37.7*,6.5,89.5*,58.1*
O=C(O)C1CCCCC1C(=O)NCCCc1ccccc1 (stereo unspecified),-14.4,0.6,0.5,-15.8,67.9*,10.3,50.0*,-0.4,-3.4,-3.1
c1ccc(C2CNCCc3ccccc32)cc1 (stereo unspecified),0.3,-1.6,74.4*,-16.1,63.7*,0.4,94.7*,1.2,92.1*,8.1
COC(=O)C1=C(C)N(Cc2cccc(C(F)(F)F)c2)C(=NCC2CC2)NC1c1cccc(F)c1 (stereo unspecified),.,.,97.1*,.,131.3*,.,103.5*,69.6*,92.1*,81.4*
SMILES,CHO parental Ca,NTR1 ag,TAAR1 antag,OX1R antag-1,TAAR1 agonist,OX1R antag-2,TAAR1 ag confirm,Ga16 ag counter,TAAR1 desens,Ga16 nonsel ant
O=C(Cc1ccc([N+](=O)[O-])cc1)N1CCc2ccccc2C1,-12.2,-0.4,-3.7,-38.4,54.7*,25.4,74.0*,7.2,24.4,5.5
O=C(CNCc1ccc(Cl)cc1)Nc1ccc(C(=O)N2CCCCCC2)cc1,-11.2,2.6,4.1,-17.0,12.3,8.1,.,.,.,.
Cc1cc(Cl)ccc1NC(=O)COC(=O)c1cc([N+](=O)[O-])ccc1N1CCOCC1,-10.3,1.2,8.5,-25.4,0.4,36.8,.,.,.,.
CC(C)C[C@H]1COc2cc(N3CCCC3)ccc2S(=O)(=O)N1,.,.,4.8,.,1.9,.,.,.,.,.
Cc1ccc(S(=O)(=O)N2CCCc3nc(C)c(C)cc32)cc1,.,.,-18.8,.,-1.3,.,.,.,.,.
CCCCOc1ccc(C(=O)NCC(=O)N2CC=C(c3ccccc3)CC2)cc1,-18.8,-0.1,4.1,-16.1,0.1,11.0,.,.,.,.
COc1ccc(CCNC(=O)C(=O)NCc2cccs2)cc1OC,-11.3,2.1,12.1,0.1,6.5,18.5,.,.,.,.
COCCNC(=S)N1C[C@H]2CON(C)[C@H]2C[C@H]1c1ccccc1Br,.,.,-24.8,.,2.2,.,.,.,.,.
COc1ccccc1CCNC(=O)C(=O)NCC1OCCN1S(=O)(=O)c1ccc([N+](=O)[O-])cc1 (stereo unspecified),-11.9,0.2,-21.4,-25.0,45.9*,26.7,72.5*,3.0,13.0,6.5
NC(N)=N/N=C/c1ccccc1,2.5,-1.6,88.6*,-3.1,63.5*,9.2,91.5*,4.7,93.5*,7.0
CC(Nc1ccnc2cc(Cl)ccc12)c1ccc(S(N)(=O)=O)cc1 (stereo unspecified),1.7,0.8,-2.3,-4.0,52.9*,29.7,69.2*,0.4,51.0*,-2.1
Cc1cccc(NC(=O)Nc2nnc([C@@H]3C[C@H](O)[C@@H](CO)O3)s2)c1,.,.,-4.2,.,7.4,.,.,.,.,.

# Bioassay records (PubChem)
